Measurements reported in ChEMBL document CHEMBL1124422, “Antitumor and antiviral activity of synthetic alpha- and beta-ribonucleosides of certain substituted pyrimido[5,4-d]pyrimidines: a new synthetic strategy for exocyclic aminonucleosides” (1989).

How the values were obtained:
WIL2 = test: Inhibitory concentration of compound that inhibits tumor cell growth by 50% in Human B-lymphoblast (WI-L) cell line; format: functional; conditions: read-out: ID50 (the source's name)
Outline: (§1)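 Incubation was 3 days for L1210 and WI-L2 and 5 days for LoVo/L. MTT was added for 2 to 5 h and formazan was read by absorbance. ID50 is the concentration giving 50% of untreated control growth.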

LoVo = test: Inhibitory concentration of compound that inhibits tumor cell growth by 50% in Human colon carcinoma (LoVo/L) cell line; format: functional; conditions: read-out: ID50 (the source's name); outline: as §1
HeLa = test: In vitro antiviral activity against Vaccinia virus (Elstree strain) cell line in HeLa cells; format: functional, Homo sapiens
L1210 = test: Inhibitory concentration of compound that inhibits tumor cell growth by 50% in Murine leukemia (L1210) cell line; format: functional; conditions: Mus musculus, read-out: ID50 (the source's name); outline: as §1
[1] = Effect on de novo purine biosynthesis when [14C]formate was incorporated to fraction WI-L2 cells at 25 uM with preincubation time of 4 h; format: functional, Homo sapiens
Outline: (§2)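 WI-L2 cells (or adenosine kinase-deficient mutant) kept in log phase in RPMI 1640 with 5% dialyzed FBS, 20 mM NaHEPES pH 7.5, 2 mM glutamine; preincubated with drug at 37 °C, then labeled with [14C]formate. De novo purine synthesis read as [14C]formate incorporation into cellular (hot acid-soluble) and excreted purines, scored as inhibition.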

Vero [2] = test: In vitro antiviral activity against Parainfluenza 3 (C243 strain)cell line in Vero cells; format: functional, Chlorocebus sabaeus
Vero [3] = test: In vitro antiviral activity against herpes simplex virus type 2 (MS strain) cell line in Vero cells; format: functional, Chlorocebus sabaeus
[4] = Effect on de novo purine biosynthesis when [14C]-formate was incorporated into WI-L2 cells at 50 uM with pre-incubation time of 8 h; format: functional, Homo sapiens
Outline: (§3)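 Cells were preincubated with drug at 37 °C, then labelled with [14C]formate. De novo purine synthesis was read as label incorporated into cellular and excreted purines (hot acid-soluble fraction).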

Homo sapiens [5] = organism: Homo sapiens; test: Effect on de novo purine biosynthesis when [14C]-formate was incorporated into WI-L2 media at 50 uM with pre-incubation time of 8 h; format: functional
Outline: (§4)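 WI-L2 cells preincubated with drug at 37 °C before [14C]formate labeling. Read-out: [14C]formate incorporation into cellular and excreted purines (hot acid-soluble fraction). Cells grown in RPMI 1640 with 5% dialyzed fetal bovine serum, 20 mM NaHEPES pH 7.5, 2 mM glutamine, and kept in log phase between 0.5 and 12×10^5 cells/mL.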

Vero [6] = test: In vitro antiviral activity against Parainfluenza 3 (C243 strain) cell line in Vero cells; format: functional, Chlorocebus sabaeus
[7] = Effect on de novo purine biosynthesis when [14C]formate was incorporated to WI-L2 cells at 0.25 uM with preincubation time of 8 h; format: functional, Homo sapiens; outline: as §2
[8] = Effect on de novo purine biosynthesis when [14C]formate was incorporated to WI-L2 cells at 2.5 uM with preincubation time of 8 h; format: functional, Homo sapiens; outline: as §2
Homo sapiens [9] = organism: Homo sapiens; test: Effect on de novo purine biosynthesis when [14C]formate was incorporated to WI-L2 media at 0.25 uM with preincubation time of 8 h; format: functional; outline: as §2
Homo sapiens [10] = organism: Homo sapiens; test: Effect on de novo purine biosynthesis when [14C]formate was incorporated to WI-L2 media at 2.5 uM with preincubation time of 8 h; format: functional; outline: as §2
Homo sapiens [11] = organism: Homo sapiens; test: Effect on de novo purine biosynthesis when [14C]formate was incorporated to WI-L2 media at 50 uM with preincubation time of 8 h; format: functional; outline: as §4
[12] = Effect on de novo purine biosynthesis when [14C]formate was incorporated to WI-L2 cells at 50 uM with preincubation time of 8 h; format: functional, Homo sapiens; outline: as §3
Homo sapiens [13] = organism: Homo sapiens; test: Effect on de novo purine biosynthesis when [14C]-formate was incorporated to WI-L2 media at 0.25 uM with pre-incubation time of 8 h; format: functional; outline: as §2
Homo sapiens [14] = organism: Homo sapiens; test: Effect on de novo purine biosynthesis when [14C]-formate was incorporated to WI-L2 media at 2.5 uM with pre-incubation time of 8 h; format: functional; outline: as §2
[15] = Effect on de novo purine biosynthesis when [14C]-formate was incorporated to WI-L2 cells at 25 uM with preincubation time of 4 h; format: functional, Homo sapiens; outline: as §2

Row | Structure (SMILES) | IC50 (WIL2) [nM] | IC50 (LoVo) [nM] | Virus rating (HeLa) | IC50 (L1210) [nM] | Virus rating (Vero [2]) | Virus rating (Vero [3]) | Control [8] [%] | further results
1 | COc1ncnc2c(N[C@H]3O[C@H](CO)[C@@H](O)[C@H]3O)ncnc12 | 2500 | 18700 | 0.9 | 2900 | 0.7 | 0.1 | – | Control [1]: 98.2%
2 | Nc1ncnc2c(N[C@H]3O[C@H](CO)[C@@H](O)[C@H]3O)ncnc12 | 250 | 1000 | 1 | 380 | 1.4 | 0.2 | – | –
3 | Nc1ncnc2c(NC3O[C@H](CO)[C@@H](O)[C@H]3O)nc(Cl)nc12 (some centres not stated) | – | – | – | – | – | – | – | Control [4]: 16.4%; Control (Homo sapiens [5]): 43.4%
4 | Nc1ncnc2c(N[C@@H]3O[C@H](CO)[C@@H](O)[C@H]3O)ncnc12 | 200 | 7000 | 1.3 | 800 | – | 0.8 | 29.9 | Virus rating (Vero [6]): 0.7; Control [7]: 79.5%; Control (Homo sapiens [9]): 71.9%; Control (Homo sapiens [10]): 54.6%
5 | OC[C@H]1OC(Nc2ncnc3c(O)ncnc23)[C@H](O)[C@@H]1O (some centres not stated) | – | – | – | – | – | – | – | Control (Homo sapiens [11]): 106%; Control [12]: 98.2%
6 | COc1ncnc2c(N[C@@H]3O[C@H](CO)[C@@H](O)[C@H]3O)ncnc12 | 60 | 280 | 1 | 40 | 0.7 | 0.2 | 2.7 | Control [7]: 41.9%; Control (Homo sapiens [13]): 63%; Control (Homo sapiens [14]): 41.8%; Control [15]: 4.3%
7 | Nc1nc(NC2O[C@H](CO)[C@@H](O)[C@H]2O)c2ncnc(N)c2n1 (some centres not stated) | – | – | – | – | – | – | 91.2 | Control (Homo sapiens [9]): 89.8%
8 | CN(C)c1ncnc2c(NC3O[C@H](CO)[C@@H](O)[C@H]3O)ncnc12 (some centres not stated) | – | – | – | – | – | – | – | Control (Homo sapiens [11]): 85.8%; Control [12]: 50.7%
